# Assay results taken from ChEMBL document CHEMBL1137455, “Replacement of the lactone moiety on podophyllotoxin and steganacin analogues with a 1,5-disubstituted 1,2,3-triazole via ruthenium-catalyzed click chemistry” (Bioorg Med Chem, 2007).
# pIC50: −log10 of the molar value. Active and inactive are the calls of the source. The rule behind the calls is not given here.
# Tests used:
# [1] = tested on: SH-SY5Y; assay: Cytotoxicity against SH-SY5Y cells assessed as cell viability after 48 hrs by MTT method; type: functional, cell-based; settings: Homo sapiens
# Outline: (§1)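 SH-SY5Y human neuroblastoma cells exposed to compounds for 48 h; viability read by MTT; dose–response curves; highest concentration tested 100 μM.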
# [2] = molecular target: Tubulin (Homo sapiens) (UniProt P68371+Q9H4B7+P0DPH7+P68366+Q13509+Q71U36+P04350+Q3ZCM7+P07437+P68363+Q9BQE3+Q6PEY2+Q13885+Q9BVA1+Q9BUF5); assay: Induction of tubulin depolymerization after 16 hrs; type: protein-complex assay
# Outline: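 Cells treated 16 h with tubulin-disrupting agents; proteins harvested in presence of paclitaxel to fix polymerized and unpolymerized tubulin; soluble (non-polymerized) and pellet (polymerized) fractions run on SDS-PAGE and immunoblotted with monoclonal mouse anti-tubulin antibody.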
# [3] = tested on: SH-SY5Y; assay: Cytotoxicity against SH-SY5Y cells assessed as cell viability above 10 uM after 48 hrs by MTT method; type: functional, cell-based; settings: Homo sapiens; outline: as §1
# [4] = tested on: SH-SY5Y; assay: Cytotoxicity against SH-SY5Y cells assessed as cell viability upto 100 uM after 48 hrs by MTT method; type: functional, cell-based; settings: Homo sapiens; outline: as §1
Structure (SMILES),pIC50 [1],Activity [2],Activity [4],other results
COc1cc([C@@H]2c3cc4c(cc3[C@H](O)[C@H]3COC(=O)[C@H]23)OCO4)cc(OC)c1OC [PODOFILOX],8.15,Active,,
COc1cc(C2c3cc4c(cc3Cn3nncc32)OCO4)cc(OC)c1OC (racemic),5.82,Active,,
COc1cc2c(c(OC)c1OC)-c1cc3c(cc1Cn1nncc1C2)OCO3,,,,Activity [3]: Toxic
COc1ccc(/C=C\c2cc(OC)c(OC)c(OC)c2)cc1O,,Active,,
COc1cc(Cc2cnnn2Cc2ccc3c(c2)OCO3)cc(OC)c1OC,,,Not toxic,
COc1cc(C(O)c2cnnn2Cc2ccc3c(c2)OCO3)cc(OC)c1OC (stereo unspecified),,,Not toxic,
COc1cc(Cn2nncc2Cc2ccc3c(c2)OCO3)cc(OC)c1OC,,,Not toxic,
CC(=O)O[C@H]1C(=O)[C@@]2(C)[C@H]([C@H](OC(=O)c3ccccc3)[C@]3(O)C[C@H](OC(=O)[C@H](O)[C@@H](NC(=O)c4ccccc4)c4ccccc4)C(C)=C1C3(C)C)[C@]1(OC(C)=O)CO[C@@H]1C[C@@H]2O,,inactive,,
COc1cc2c(c(OC)c1OC)-c1cc3c(cc1Cc1cnnn1C2)OCO3,5.96,,,
